Measured values as given in ChEMBL document CHEMBL1125363, “Novel piperidine sigma receptor ligands as potential antipsychotic drugs” (J Med Chem, 1992).

Assays:
D(2) dopamine receptor = D(2) dopamine receptor (Mus musculus, UniProt P61168); test: In vitro binding affinity towards dopamine receptor D2
[1] = biological target: Sigma non-opioid intracellular receptor 1 (Mus musculus, UniProt O55242); test: In vitro binding affinity for the mouse sigma opioid receptor
[2] = biological target: Serotonin 2 (5-HT2) receptor (Mus musculus, UniProt Q02152+P34968+P35363); test: In vitro binding affinity for serotonin 5-hydroxytryptamine (5-HT) 2 receptors; type: protein assay
Mus musculus = organism: Mus musculus; test: Oral potency tested by using anti-mescaline test; type: functional
Outline: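 Mice; mescaline was given to evoke hallucinogen-type behaviour, and the test compound was dosed orally to antagonise it. Potency is the ED50 in mg/kg po. Some ED50s are the average of three measurements.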

Sigma non-opioid intracellular receptor 1, sequence (O55242 whole entry): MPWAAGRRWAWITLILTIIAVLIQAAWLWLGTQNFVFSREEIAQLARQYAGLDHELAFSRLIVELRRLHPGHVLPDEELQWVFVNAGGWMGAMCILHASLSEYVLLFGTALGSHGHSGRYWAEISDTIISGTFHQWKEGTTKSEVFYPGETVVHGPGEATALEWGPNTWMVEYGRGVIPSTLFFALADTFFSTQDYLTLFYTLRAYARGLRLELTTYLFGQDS
D(2) dopamine receptor, sequence (P61168 whole entry): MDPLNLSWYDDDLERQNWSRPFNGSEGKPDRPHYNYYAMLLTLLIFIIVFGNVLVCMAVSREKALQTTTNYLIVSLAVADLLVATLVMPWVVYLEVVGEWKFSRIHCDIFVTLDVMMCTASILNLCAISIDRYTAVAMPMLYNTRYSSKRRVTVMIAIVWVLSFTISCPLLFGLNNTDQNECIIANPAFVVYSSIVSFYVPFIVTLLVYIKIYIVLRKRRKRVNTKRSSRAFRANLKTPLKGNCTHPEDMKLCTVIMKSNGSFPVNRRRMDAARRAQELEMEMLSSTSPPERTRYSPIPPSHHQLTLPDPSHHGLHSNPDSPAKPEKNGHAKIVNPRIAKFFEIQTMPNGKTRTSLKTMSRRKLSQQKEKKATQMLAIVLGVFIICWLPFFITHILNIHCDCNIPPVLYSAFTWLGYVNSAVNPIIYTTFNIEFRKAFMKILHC

Row | Compound | IC50 (D(2) dopamine receptor) [µM] | Ki [1] [µM] | Ki [2] [µM] | ED50 (Mus musculus) [mg/kg]
1 | c1cc(OCC2CCN(CC3CC3)CC2)ccn1 | > 10 | 0.175 | – | –
2 | Cl.Fc1ccc(OCCC2CCN(Cc3ccccc3)CC2)cc1.O | 0.114 | 0.004 | < 0.1 | 16
3 | COc1ccc(OCC2CCN(Cc3ccccc3)CC2)cc1 | > 10 | 0.003 | 0.055 | > 30
4 | O=C(O)/C=C\C(=O)O.c1ccc(CN2CCC(COC3CC3)CC2)cc1 | > 10 | 0.002 | > 10 | > 30
5 | O=C(CCCN1CCC(C(=O)Cc2ccc(F)cc2)CC1)c1ccc(F)cc1 | – | 0.04 | 0.017 | 1.9
6 | Cl.Fc1ccc(COCC2CCN(Cc3ccc(OCc4ccccc4)cc3)CC2)cc1 | 0.773 | 0.027 | < 0.1 | < 30
7 | O=C(CC1CCN(CCc2ccc(Cl)cc2)CC1)c1ccc(F)cc1 | 0.014 | 0.005 | 0.0084 | 1.8
8 | O.OCc1ccc(OCC2CCN(CC3CC3)CC2)cc1 | > 10 | 0.035 | > 0.1 | > 30
9 | O.OC(Cc1ccc(F)cc1)C1CCN(CCCc2ccccc2)CC1 (stereo unspecified) | 1.7 | 0.007 | 0.041 | –
10 | Cl.OC(Cc1ccccc1)C1CCN(Cc2ccccc2)CC1 (stereo unspecified) | 8.3 | 0.018 | 1.603 | < 10
11 | CSc1ccc(OCC2CCN(CC3CC3)CC2)cc1.Cl | 1.98 | 0.007 | 0.114 | > 30
12 | OC(Cc1ccc(F)cc1)C1CCN(CCCCc2ccccc2)CC1 (stereo unspecified) | 0.9 | 0.011 | 0.065 | 18
13 | Fc1ccc(CN2CCC(COc3ccc(F)cc3)CC2)cc1 | 1.07 | 0.008 | 0.038 | 5.9
14 | O=C(CC1CCN(CCc2ccccc2)CC1)c1ccc(F)cc1 | 0.042 | 0.008 | 0.008 | 4.1
15 | CS(=O)(=O)c1ccc(C(=O)CC2CCN(Cc3ccccc3)CC2)cc1 | > 10 | 0.018 | 0.116 | > 30
16 | O.O=C(CC1CCN(Cc2ccccc2)CC1)c1ccc(O)cc1 | 1.34 | 0.018 | > 1 | > 30
17 | COC(=O)c1ccc(COCC2CCN(Cc3ccccc3)CC2)cc1.Cl.O | 0.97 | 0.015 | > 10 | > 30
18 | O=C(CC1CCCCN1Cc1ccccc1)c1ccc(F)cc1.O=C(O)/C=C\C(=O)O (stereo unspecified) | 3.34 | 0.037 | – | 4.3
19 | Cl.Fc1ccc(COCC2CCN(Cc3cccc4ccccc34)CC2)cc1 | 0.219 | 0.022 | 0.025 | 12
20 | O=C(CC1CCCN(Cc2ccccc2)C1)c1ccc(F)cc1 (stereo unspecified) | 0.034 | 0.014 | – | 1.1
21 | COc1ccc(CN2CCC(COc3ccc(F)cc3)CC2)cc1.O.O=C(O)/C=C\C(=O)O | 1.34 | 0.03 | – | 6.5
22 | COc1ccc(C(O)CC2CCN(Cc3ccccc3)CC2)cc1.Cl (stereo unspecified) | > 10 | 0.02 | 0.187 | > 30

Row | Compound | IC50 (D(2) dopamine receptor) [µM] | Ki [1] [µM] | Ki [2] [µM] | ED50 (Mus musculus) [mg/kg]
23 | Cl.c1ccc(OCC2CCN(CC3CC3)CC2)nc1 | 4.67 | 0.044 | 1.378 | > 30
24 | CCNc1ccc(OCC2CCN(CC3CC3)CC2)cc1.Cl.O | > 10 | 0.033 | > 10 | > 30
25 | O.OC(CC1CCN(Cc2ccccc2)CC1)c1ccc2ccccc2c1 (stereo unspecified) | 3.33 | 0.031 | > 0.1 | > 10
26 | Br.CC(C)(C)c1ccc(C(=O)CC2CCN(CC3CC3)CC2)cc1.O | 1.57 | 0.008 | > 1 | > 30
27 | Fc1ccc(COCC2CCN(CCc3ccccc3)CC2)cc1.O=C(O)/C=C\C(=O)O | 0.56 | 0.004 | 0.024 | 15
28 | O.c1ccc(CN2CCC(COc3ccc4ccccc4c3)CC2)cc1 | 1.02 | 0.006 | 0.173 | > 30
29 | Cl.Oc1ccc(CN2CCC(COCc3ccc(F)cc3)CC2)cc1 | 3.13 | 0.007 | 0.5 | > 10
30 | Cl.OC(CC1CCN(Cc2ccccc2)CC1)c1ccc(C(F)(F)F)cc1 (stereo unspecified) | > 10 | 0.006 | > 0.1 | > 30
31 | COc1ccc(COCC2CCN(Cc3ccccc3)CC2)cc1.O=C(O)/C=C\C(=O)O | 26 | 0.0035 | 0.287 | > 30
32 | CSc1ccc(C(=O)CC2CCN(Cc3ccccc3)CC2)cc1 | 0.715 | 0.008 | 0.208 | > 30
33 | Br.CN(C)c1ccc(C(=O)CC2CCN(CC3CC3)CC2)cc1.O | > 10 | 0.033 | 0.559 | 30
34 | O.OC(CC1CCN(Cc2ccccc2)CC1)c1ccco1 (stereo unspecified) | > 10 | 0.011 | 1.323 | > 30
35 | CC1CC1CN1CCC(COc2ccc(F)cc2)CC1.O=C(O)/C=C\C(=O)O (stereo unspecified) | 0.945 | 0.005 | 0.024 | > 10
36 | CC(=O)c1ccc(OCC2CCN(CC3CC3)CC2)cc1 | 0.539 | 0.009 | > 1 | > 30
37 | COc1cc(OCC2CCN(CC3CC3)CC2)cc(OC)c1OC.Cl | > 10 | 0.05 | 8.706 | > 30
38 | O.OC(CC1CCN(CCc2ccccc2)CC1)c1ccc(F)cc1 (stereo unspecified) | 0.806 | 0.007 | 0.101 | < 10
39 | OC(CC1CCN(CCC2CC2)CC1)c1ccc(F)cc1 (stereo unspecified) | > 10 | 0.155 | – | –
40 | CSc1ccc(C(O)CC2CCN(Cc3ccccc3)CC2)cc1 (stereo unspecified) | 7.63 | 0.01 | > 0.1 | > 30
41 | COC(=O)c1ccc(CN2CCC(COCc3ccc(F)cc3)CC2)cc1.Cl | 1.98 | 0.007 | 0.313 | > 10
42 | COc1ccc(OCC2CCN(CC3CC3)CC2)cc1.Cl.O | > 10 | 0.018 | > 0.1 | > 30
43 | Cl.Fc1c(F)c(F)c(OCC2CCN(CC3CC3)CC2)c(F)c1F | 5.68 | 0.01 | 3.356 | 26.2
44 | Cl.O=[N+]([O-])c1ccc(OCC2CCN(Cc3ccccc3)CC2)cc1 | 4.39 | 0.005 | 0.272 | 14

Row | Compound | IC50 (D(2) dopamine receptor) [µM] | Ki [1] [µM] | Ki [2] [µM] | ED50 (Mus musculus) [mg/kg]
45 | CC(O)c1ccc(OCC2CCN(CC3CC3)CC2)cc1 (stereo unspecified) | > 10 | 0.098 | – | –
46 | O=C(CC1CCN(Cc2ccccc2)CC1)c1ccc(-c2ccccc2)cc1 | 3.01 | 0.033 | > 0.1 | 30
47 | O=C(Cc1ccc(F)cc1)CC1CCN(Cc2ccccc2)CC1.O=C(O)/C=C\C(=O)O | 1.1 | 0.003 | 0.316 | > 30
48 | COc1ccc(C(=O)CC2CCN(Cc3ccccc3)CC2)cc1 | 6.07 | 0.004 | 0.313 | > 30
49 | O.O=C(O)/C=C\C(=O)O.c1ccc(CN2CCC(COc3cccnc3)CC2)cc1 | > 10 | 0.005 | > 10 | > 30
50 | COc1ccc(-c2ccc(OCC3CCN(CC4CC4)CC3)cc2)cc1 | 7.22 | 0.218 | – | –
51 | CC1(CN2CCC(COc3ccc(F)cc3)CC2)CC1(Cl)Cl.O=C(O)/C=C/C(=O)O (stereo unspecified) | 0.179 | 0.002 | 0.015 | < 10
52 | O=C(CC1CCCN(CC2CC2)C1)c1ccc(F)cc1 (stereo unspecified) | 0.185 | 0.017 | – | 1.3
53 | [O-][S+](CC1CCN(CCC2CC2)CC1)c1ccc(F)cc1 (stereo unspecified) | > 10 | 0.31 | – | –
54 | O.O=C(CC1CCN(Cc2ccccc2)CC1)c1ccc(CO)cc1 | > 10 | 0.031 | 0.438 | > 30
55 | c1cc2cc(OCC3CCN(CC4CC4)CC3)ccc2[nH]1 | 2.35 | 0.034 | 0.112 | < 30
56 | Cl.Clc1ccc(OCC2CCN(CC3CC3)CC2)c(Cl)c1 | 0.111 | 0.004 | 0.032 | 2.9
57 | Fc1ccc(OCC2CCN(Cc3ccc4ccccc4c3)CC2)cc1 | 4.34 | 0.051 | 0.118 | 1.7
58 | O.OC(CC1CCN(Cc2ccccc2)CC1)c1cccs1 (stereo unspecified) | 3.72 | 0.005 | 0.446 | > 30
59 | CS(=O)(=O)c1ccc(OCC2CCN(CC3CC3)CC2)cc1 | > 10 | 0.053 | 1.135 | > 30
60 | O.O=C(Cc1ccc(F)cc1)C1CCN(Cc2ccccc2)CC1.O=C(O)/C=C\C(=O)O | 4.56 | 0.003 | 0.29 | 18
61 | Cl.Fc1ccc(OCC2CCN(CC3CC3)CC2)cc1F | 2.84 | 0.002 | 0.041 | 4.5
62 | CN(C)S(=O)(=O)c1ccc(OCC2CCN(CC3CC3)CC2)cc1 | – | > 10 | – | –
63 | Nc1ccc(C(=O)CC2CCN(CC3CC3)CC2)cc1.O | > 10 | 0.146 | – | 10
64 | Fc1ccc(COCC2CCN(CCCc3ccccc3)CC2)cc1 | > 10 | 0.304 | – | –
65 | c1cnc(OCC2CCN(CC3CC3)CC2)nc1 | 4.45 | 0.347 | – | –
